# Laboratory results taken from PubChem BioAssay.
# Active and inactive are the calls of the source. Unless noted, no rule for the calls is given here. Peptide text beside a SMILES is read from it.
# Experiments:
# [1] = target: Pantothenate synthetase (Mycobacterium tuberculosis (strain ATCC 25618 / H37Rv)) (UniProt P9WIL5); test: Coupled enzyme confirmation of inhibitors against recombinant Mtb PanC (AID 375); conditions: coupled enzyme assay; at 10 µM, stronger effect = higher value;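 also: 0% = full reaction with vehicle and 100% = no enzyme background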
# Chain of Pantothenate synthetase (Mycobacterium tuberculosis (strain ATCC 25618 / H37Rv)) (P9WIL5 whole entry, looked up): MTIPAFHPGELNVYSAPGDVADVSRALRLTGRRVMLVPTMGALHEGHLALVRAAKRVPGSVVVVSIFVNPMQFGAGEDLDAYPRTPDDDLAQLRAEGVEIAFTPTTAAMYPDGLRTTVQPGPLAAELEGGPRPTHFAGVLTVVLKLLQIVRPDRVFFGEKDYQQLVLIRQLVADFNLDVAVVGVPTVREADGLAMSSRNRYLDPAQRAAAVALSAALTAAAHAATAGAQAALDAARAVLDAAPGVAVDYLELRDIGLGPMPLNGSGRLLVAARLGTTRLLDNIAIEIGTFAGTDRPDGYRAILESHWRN
# [2] = Her2 expression decrease, cell viability multiplex – SKBR3 breast tumor cells, AlphaScreen, ATP viability, primary screen (AID 461;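 active = Her2 level under about 52% in both replicate screens, with viability over 70% of control, limit read from the data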;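 as to Her2 level: lower value means less Her2 protein in the cells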;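 as to viability: percent of carrier control wells set as 100% viability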); conditions: SKBR3 Her2 protein level, 18-24 h, measured here: SKBR3 viability, ATP luminescence, at 10 µM
# [3] = target: Receptor tyrosine-protein kinase erbB-2 (Homo sapiens) (UniProt P04626); test: as above; conditions: 18-24 h, at 10 µM, stronger effect = lower value
# Chain of Receptor tyrosine-protein kinase erbB-2 (Homo sapiens) (P04626 whole entry, looked up): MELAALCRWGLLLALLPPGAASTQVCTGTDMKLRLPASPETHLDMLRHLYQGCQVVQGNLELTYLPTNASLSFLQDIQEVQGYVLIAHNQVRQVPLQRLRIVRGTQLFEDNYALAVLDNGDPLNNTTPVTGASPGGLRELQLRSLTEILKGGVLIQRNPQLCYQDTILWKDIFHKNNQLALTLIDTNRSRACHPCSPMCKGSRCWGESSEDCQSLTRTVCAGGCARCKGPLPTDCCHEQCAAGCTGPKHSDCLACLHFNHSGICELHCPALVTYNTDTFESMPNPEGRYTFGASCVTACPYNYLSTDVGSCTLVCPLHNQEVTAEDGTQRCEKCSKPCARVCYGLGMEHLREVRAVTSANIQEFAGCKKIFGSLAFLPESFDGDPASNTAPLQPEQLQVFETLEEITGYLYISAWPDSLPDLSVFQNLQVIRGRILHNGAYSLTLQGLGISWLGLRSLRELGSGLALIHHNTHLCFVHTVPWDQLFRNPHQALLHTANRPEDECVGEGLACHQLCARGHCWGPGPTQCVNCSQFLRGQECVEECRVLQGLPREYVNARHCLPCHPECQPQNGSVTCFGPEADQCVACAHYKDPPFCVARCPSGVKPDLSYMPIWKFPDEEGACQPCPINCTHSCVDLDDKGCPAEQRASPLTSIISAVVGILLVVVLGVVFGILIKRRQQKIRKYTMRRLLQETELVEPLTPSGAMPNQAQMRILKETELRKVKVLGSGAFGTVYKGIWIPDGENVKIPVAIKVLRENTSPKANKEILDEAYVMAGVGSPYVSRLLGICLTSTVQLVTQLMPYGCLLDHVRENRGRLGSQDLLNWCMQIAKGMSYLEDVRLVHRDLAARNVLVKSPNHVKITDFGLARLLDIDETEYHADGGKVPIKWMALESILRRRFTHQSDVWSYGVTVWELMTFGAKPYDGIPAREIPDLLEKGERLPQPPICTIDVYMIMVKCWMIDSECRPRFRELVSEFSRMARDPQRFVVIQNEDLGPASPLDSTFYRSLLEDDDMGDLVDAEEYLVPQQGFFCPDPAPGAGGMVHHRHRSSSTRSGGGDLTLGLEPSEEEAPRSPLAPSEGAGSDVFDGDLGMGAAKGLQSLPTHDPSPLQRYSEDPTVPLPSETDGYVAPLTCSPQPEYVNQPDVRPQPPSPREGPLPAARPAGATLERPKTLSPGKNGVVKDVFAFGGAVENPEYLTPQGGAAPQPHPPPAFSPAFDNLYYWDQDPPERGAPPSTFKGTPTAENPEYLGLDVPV
# [4] = reduced viability of SK-BR-3 breast cancer cells – cell-based, 24 h, human, pilot screen (AID 572;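 active = viability at or below 10% of carrier control in both of two separate runs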;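 also: compound exposure lasted between 18 and 24 h rather than exactly 24 h; 100% = carrier-treated control wells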); conditions: SK-BR-3 viability, CellTiter-Glo luminescence, at 10 µM, stronger effect = lower value
# [5] = HUVEC growth inhibition – cell-based, human, primary screen (AID 575;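 active = viability at or below 30% in both replicate assays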;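 also: 100% = median of untreated cell wells with 0.1% DMSO on each plate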); conditions: HUVEC proliferation, CellTiter-Glo luminescence, 72 h; at 10 µM; stronger effect = lower value
# Summary of the method: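 System – primary HUVEC, no more than 12 passages · Medium – Low-serum (2% FBS) EBM, supplemented · Times – 72 h exposure, 37 °C, 5% CO2, 30 min RT equilibration · Measured by – luminescent ATP assay · Read-out – % viability relative to median vehicle-well signal on each plate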
# [6] = H69AR cell proliferation blockers – human, duplicate replicates, primary screen (AID 580;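 active = viability at or under a set limit in both replicates, limit being median viability minus 3 SD, cut at about 48% in these data, passing the limit was not always enough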;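 also: 100% = mean luminescence of untreated wells and 0% = no signal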); conditions: H69AR lung tumor cells viability, ATP luminescence, 72 h; at 10 µM; stronger effect = lower value
# [7] = MRP1 drug-resistance reversers in H69AR cells – cell-based, doxorubicin co-treatment, pilot screen (AID 601;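 active = viability loss from added drug above about 55%, and viability with drug at most 40%, in both replicates, limit read from the data, passing the limit was not always enough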); conditions: CellTiter-Glo, 72 h, at 10 µM; for differential viability (reversal): stronger effect = higher value
# [8] = yeast transport mutant growth inhibition pilot in 384-well plates, post-Golgi transport modulator project (AID 636; in the data active = inhibition above about 31%); conditions: absorbance 615 nm, about 18 h, stronger effect = higher value
# [9] = growth suppression of yeast trafficking mutant, preliminary HTS, modulators of trafficking downstream of Golgi apparatus project, 1536-format plate, OD 615 nm (AID 637; in the data active = inhibition above about 30%); conditions: yeast transport mutant growth, absorbance 615 nm, 18 h; stronger effect = higher value
# [10] = H69AR cells + 2 uM doxorubicin, measured here: viability with 2 uM doxorubicin, stronger effect = lower value
# [11] = H69AR cells, compound alone cytotoxicity
SMILES,inhibition [1],viability [2] [%],Her2 level [3],viability [4],viability [5],viability [6],differential viability (reversal) ([7]; H69AR cells + 2 uM doxorubicin),"viability [7, 10] [%]","viability [7, 11] [%]",inhibition [8],inhibition [9]
NC(=O)CSP(=O)(c1ccccc1)c1ccccc1,0% (inactive),94,118% (inactive),94% (inactive),109% (inactive),102% (inactive),10.1% (inactive),92.3,102,-8.53% (inactive),-2.9% (inactive)
O=C1CC(c2ccccc2)CC(O)=C1C=NCCN1CCN(C(=O)Cc2ccccc2)CC1 (stereo unspecified),0% (inactive),122,97% (inactive),122% (inactive),91.2% (inactive),92.1% (inactive),-2.69% (inactive),94.8,92.1,-0.26% (inactive),11.5% (inactive)
CN1CCC(OC(=O)C2c3ccccc3Oc3ccccc32)CC1,2% (inactive),96.5,96% (inactive),96.5% (inactive),64.3% (inactive),86.4% (inactive),0.945% (inactive),85.5,86.4,-0.39% (inactive),-5.16% (inactive)
Cc1ccc(OCC(=O)NCCN2CCN(C(=O)COc3ccc(C)cc3)CC2)cc1,0% (inactive),124,106% (inactive),124% (inactive),88.5% (inactive),95.2% (inactive),1.29% (inactive),93.9,95.2,-1.76% (inactive),-5.56% (inactive)
COC(=O)C1C2c3ccccc3OC1(C)N=c1s/c(=C/c3cnn(C)c3C)c(=O)n12 (stereo unspecified),7% (inactive),–,–,98% (inactive),83.4% (inactive),91.8% (inactive),2.92% (inactive),88.8,91.8,-0.81% (inactive),8.18% (inactive)
CCCCCCn1c(O)c(C=NC2CCN(Cc3ccccc3)CC2)c(=O)[nH]c1=O,0% (inactive),83,67.5% (inactive),83% (inactive),72.3% (inactive),74.8% (inactive),5.99% (inactive),68.8,74.8,-1.05% (inactive),4.84% (inactive)
[N-]=[N+]=CC(=O)OC[C@H](N)C(=O)O,0% (inactive),–,–,99% (inactive),96.5% (inactive),88.5% (inactive),-17.2% (inactive),106,88.5,1.56% (inactive),1.83% (inactive)
Clc1ccc(CSC(Cn2ccnc2)c2ccc(Cl)cc2Cl)cc1 (stereo unspecified),0% (inactive),136,59% (inactive),136% (inactive),–,–,-14.6% (inactive),48.3,33.7,–,–
CCOc1ccc(-n2c(O)c(C=NCCN(CC)CC)c(=O)[nH]c2=O)cc1,0% (inactive),87,105% (inactive),87% (inactive),100% (inactive),103% (inactive),-0.4% (inactive),103,103,2.13% (inactive),-8.06% (inactive)
COc1ccc(CCNC(=O)c2c(N)n(CCN3CCOCC3)c3nc4ccccc4nc23)cc1,0% (inactive),104,87.5% (inactive),104% (inactive),–,19.3% (active),-20.5% (inactive),39.8,19.3,3.82% (inactive),1.82% (inactive)
CCCCCCC(N)CC(=O)O (stereo unspecified),0% (inactive),106,122% (inactive),106% (inactive),95.1% (inactive),94.8% (inactive),5.24% (inactive),89.6,94.8,-1.69% (inactive),-8.17% (inactive)
Nc1ccccc1C(=O)OC1CSC1,0% (inactive),132,110% (inactive),132% (inactive),105% (inactive),89.2% (inactive),0.43% (inactive),88.7,89.2,-2.53% (inactive),1.45% (inactive)
COc1ccccc1CN1CCN(C(=O)Cc2ccccc2)CC1,1% (inactive),–,–,97% (inactive),101% (inactive),99.6% (inactive),3.51% (inactive),96.1,99.6,-4.8% (inactive),-4.36% (inactive)
CN1CCC(N(C)c2ncnc3ccc(Br)cc23)CC1,0% (inactive),100,99.5% (inactive),100% (inactive),78.5% (inactive),87.9% (inactive),-25.8% (inactive),114,87.9,-6.1% (inactive),0.79% (inactive)
Clc1ccc(COC(Cn2ccnc2)c2ccc(Cl)cc2Cl)c(Cl)c1 (stereo unspecified),2% (inactive),105,20% (active),105% (inactive),9.27% (active),–,-27.5% (inactive),58.6,31,–,–
O=C(COc1ccc2ccccc2c1)N1CCN(C2CCN(Cc3ccccc3)CC2)CC1,0% (inactive),93,92% (inactive),93% (inactive),62.5% (inactive),99.8% (inactive),3.83% (inactive),96,99.8,-0.13% (inactive),1.8% (inactive)

SMILES,inhibition [1],viability [2] [%],Her2 level [3],viability [4],viability [5],viability [6],differential viability (reversal) ([7]; H69AR cells + 2 uM doxorubicin),"viability [7, 10] [%]","viability [7, 11] [%]",inhibition [8],inhibition [9]
Cc1cc(NC(=O)COC(=O)c2c(C)nn(Cc3ccccc3)c2Cl)no1,0% (inactive),96,102% (inactive),96% (inactive),79.2% (inactive),105% (inactive),19% (inactive),86,105,-4.27% (inactive),-8.03% (inactive)
O=C(CN1C(=O)CN=C(c2ccccc2)c2ccccc21)NCc1ccco1,2% (inactive),98,100% (inactive),98% (inactive),96.7% (inactive),80.4% (inactive),-1.24% (inactive),81.7,80.4,-3.42% (inactive),-5% (inactive)
CC(CCc1ccccc1)NC(C)C(O)c1ccc(O)cc1 (stereo unspecified),4% (inactive),–,–,87% (inactive),87.5% (inactive),97.2% (inactive),1.7% (inactive),95.5,97.2,-0.26% (inactive),-3% (inactive)
CCCCn1c(O)c(C(C)=Nc2cccc(C(=O)O)c2)c(=O)[nH]c1=O,0% (inactive),108,106% (inactive),108% (inactive),89.4% (inactive),105% (inactive),4.39% (inactive),100,105,-2.11% (inactive),9.02% (inactive)
c1ccc(C2CC3CC(c4ccco4)N2O3)cc1 (stereo unspecified),0% (inactive),93,89.5% (inactive),93% (inactive),82.8% (inactive),113% (inactive),22.5% (inactive),90.9,113,-0.4% (inactive),-7.74% (inactive)
CCn1c(C)c(C(=O)O)c2cc(OC)ccc21,4% (inactive),88.5,76% (inactive),88.5% (inactive),105% (inactive),96.1% (inactive),-4.98% (inactive),101,96.1,-3.2% (inactive),-0.65% (inactive)
CSc1ccc(CNC2CN3CCC2CC3)cc1 (stereo unspecified),0% (inactive),89.5,93.5% (inactive),89.5% (inactive),91.2% (inactive),89.1% (inactive),7.31% (inactive),81.8,89.1,-3.47% (inactive),-3.77% (inactive)
O=C(O)Cn1cc(C(=O)c2ccccc2)c2ccccc21,0% (inactive),–,–,89% (inactive),104% (inactive),94.7% (inactive),-1.34% (inactive),96,94.7,-7.07% (inactive),-0.36% (inactive)
CC1(C)C(c2ccccc2)=NC(c2cccnc2)N1O (stereo unspecified),0% (inactive),106,96% (inactive),106% (inactive),106% (inactive),95.3% (inactive),-4.39% (inactive),99.7,95.3,-6.76% (inactive),5.74% (inactive)
CC(C)C[C@H](NC(=O)[C@@H]1CCCN1C(=O)[C@@H](N)Cc1ccc(O)cc1)C(=O)NCC(N)=O (H-YPLG-NH2),0% (inactive),–,–,105% (inactive),96.2% (inactive),97.6% (inactive),0.84% (inactive),96.8,97.6,-2.73% (inactive),0.33% (inactive)
Cc1ccc(C)c(C2(O)CC(C)N(C)CC2C)c1 (stereo unspecified),0% (inactive),110,103% (inactive),110% (inactive),94.9% (inactive),102% (inactive),10.4% (inactive),91.7,102,-1.32% (inactive),-2.7% (inactive)
Cc1ccc(S(=O)(=O)Cc2ccc(C(=O)N3CCC4(CC3)OCCO4)o2)cc1,0% (inactive),75,104% (inactive),75% (inactive),103% (inactive),90.6% (inactive),-3.13% (inactive),93.7,90.6,7.37% (inactive),-5.64% (inactive)
Cc1ccc2nc(N3CCN(C)CC3)[nH]c2c1,0% (inactive),–,–,111% (inactive),90.4% (inactive),93.6% (inactive),2.07% (inactive),91.5,93.6,1.64% (inactive),-1.13% (inactive)
O=C(O)CCCc1ccc(N(CCCl)CCCl)cc1,0% (inactive),–,–,78% (inactive),68.1% (inactive),81.8% (inactive),-17.3% (inactive),99.1,81.8,-1.17% (inactive),0.67% (inactive)
O=C(CCCOc1ccc(Cl)cc1Cl)N1CCC2(CC1)OCCO2,0% (inactive),106,96.5% (inactive),106% (inactive),93.3% (inactive),92.5% (inactive),11.1% (inactive),81.5,92.5,-5% (inactive),-2% (inactive)
COP(=O)(OC)C(O)C(Cl)(Cl)Cl (stereo unspecified),0% (inactive),–,–,122% (inactive),95.5% (inactive),82.6% (inactive),-3.13% (inactive),85.7,82.6,-1.56% (inactive),-3.83% (inactive)
